These results are taken from ChEMBL document CHEMBL1123192 (J Med Chem, 1986).

Each structure is given as a SMILES string. A value given as a limit tells only on which side of the number the result lay.

The subject of assay [1] is Rattus norvegicus. The assay is described as follows: Maximal change in mean arterial blood pressure (MABP) measured as pretreatment value at dose of 5 mg/kg in SHR. It counts as functional. An outline of the steps: (§1)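 Spontaneously hypertensive rats; test agent dissolved or dispersed in 0.5% methylcellulose and given by gastric gavage at 5 mL/kg after a 1-h equilibration. Doses ranged from 1 to 100 mg/kg, with 4–8 animals per dose. MABP and HR were monitored for 4 h. Pretreatment values and maximal % change were recorded, and maximal changes were compared with vehicle by Dunnett's t test.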

The subject of assay [2] is Rattus norvegicus. Nature of the assay: Maximal change in heart rate (HR) measured as % change from pretreatment value at dose of 5 mg/kg in SHR. It counts as functional. In short, it runs like this: as §1
The test system of assay [3] is Rattus norvegicus. The assay is described as follows: Maximal change in mean arterial blood pressure (MABP) measured as pretreatment value at dose of 25 mg/kg in SHR. It counts as functional. An outline of the steps:
as §1

Assay [4] has as its system Rattus norvegicus. Nature of the assay: Maximal change in heart rate (HR) measured as pretreatment value at dose of 10 mg/kg in SHR. It counts as functional. An outline of the steps: as §1
The target in assay [5] is Beta-1 adrenergic receptor (Cavia porcellus) (UniProt B0FL73). The assay is described as follows: Beta-1 adrenergic receptor ISA (intrinsic sympathomimetic activity)using the guinea pig right atria was measured as % increase of positive chronotropic effect (basal spontaneous beating rate) at 1x10E-7 M.
Assay [6] concerns Rattus norvegicus. Nature of the assay: Maximal change in mean arterial blood pressure (MABP) measured as % change from pretreatment value at dose of 10 mg/kg in SHR. It counts as functional. An outline of the steps: as §1
Assay [7] deals with Rattus norvegicus. The assay is described as follows: Maximal change in mean arterial blood pressure (MABP) measured as pretreatment value at dose of 10 mg/kg in SHR. It counts as functional. An outline of the steps:
as §1

In assay [8] the test system is Rattus norvegicus. The assay is described as follows: Maximal change in heart rate (HR) measured as % change from pretreatment value at dose of 25 mg/kg in SHR. It counts as functional. An outline of the steps:
as §1

In assay [9] the target is T1, Adrenergic receptor alpha-2 (Rattus norvegicus, UniProt P22086+P19328+P22909).
T1 sequence (P22086 whole entry): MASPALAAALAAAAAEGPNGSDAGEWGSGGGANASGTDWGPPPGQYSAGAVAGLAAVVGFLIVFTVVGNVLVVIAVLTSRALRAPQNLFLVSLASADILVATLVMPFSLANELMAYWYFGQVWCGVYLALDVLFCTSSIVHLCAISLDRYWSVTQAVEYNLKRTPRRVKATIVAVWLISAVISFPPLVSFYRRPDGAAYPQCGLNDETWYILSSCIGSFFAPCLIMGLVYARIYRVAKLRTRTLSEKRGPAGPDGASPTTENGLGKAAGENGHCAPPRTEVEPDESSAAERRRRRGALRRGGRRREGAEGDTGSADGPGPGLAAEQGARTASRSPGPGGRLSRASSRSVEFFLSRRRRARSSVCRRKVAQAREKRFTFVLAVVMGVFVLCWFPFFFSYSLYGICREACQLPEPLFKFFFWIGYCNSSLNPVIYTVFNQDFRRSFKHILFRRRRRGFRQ
T1 sequence (P19328 whole entry): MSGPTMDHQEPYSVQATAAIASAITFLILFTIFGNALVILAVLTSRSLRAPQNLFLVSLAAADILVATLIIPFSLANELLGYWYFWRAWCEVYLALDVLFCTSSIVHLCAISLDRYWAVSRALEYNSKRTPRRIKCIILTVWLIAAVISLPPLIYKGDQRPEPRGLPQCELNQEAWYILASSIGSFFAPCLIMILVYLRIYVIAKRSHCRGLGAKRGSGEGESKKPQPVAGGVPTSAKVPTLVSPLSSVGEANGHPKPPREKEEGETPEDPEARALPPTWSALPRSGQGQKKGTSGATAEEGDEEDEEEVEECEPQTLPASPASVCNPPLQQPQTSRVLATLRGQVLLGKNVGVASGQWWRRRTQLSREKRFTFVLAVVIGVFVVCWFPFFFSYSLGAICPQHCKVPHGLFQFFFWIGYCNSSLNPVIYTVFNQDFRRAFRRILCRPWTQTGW
T1 sequence (P22909 whole entry): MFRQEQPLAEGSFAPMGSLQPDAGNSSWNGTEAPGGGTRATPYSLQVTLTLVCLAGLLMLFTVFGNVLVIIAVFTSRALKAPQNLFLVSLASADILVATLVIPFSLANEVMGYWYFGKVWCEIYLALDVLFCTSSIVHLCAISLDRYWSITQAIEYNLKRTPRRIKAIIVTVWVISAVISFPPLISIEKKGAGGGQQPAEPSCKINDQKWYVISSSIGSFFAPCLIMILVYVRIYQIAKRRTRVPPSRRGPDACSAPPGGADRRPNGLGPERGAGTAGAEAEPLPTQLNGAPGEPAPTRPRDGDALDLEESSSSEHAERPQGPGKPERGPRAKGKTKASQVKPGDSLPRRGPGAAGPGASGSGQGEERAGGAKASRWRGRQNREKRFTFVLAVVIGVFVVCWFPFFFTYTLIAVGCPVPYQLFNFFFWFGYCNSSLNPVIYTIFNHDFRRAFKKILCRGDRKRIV
Nature of the assay: The compound was evaluated for the antagonistic activity against alpha-2 adrenergic receptor. It counts as functional.

In assay [10] the test system is Rattus norvegicus. The assay is described as follows: Maximal change in heart rate (HR) measured as % change from pretreatment value at dose of 10 mg/kg in SHR. It counts as functional. In short, it runs like this:
as §1

The test system of assay [11] is Rattus norvegicus. Nature of the assay: Maximal change in mean arterial blood pressure (MABP) measured as % change from pretreatment value at dose of 5 mg/kg in SHR. It counts as functional. In short, it runs like this:
as §1

For the next assay, the species on record is Cavia porcellus. Nature of the assay: Beta-2-adrenoceptor ISA (intrinsic sympathomimetic activity)was measured as relaxant effect against a PGF2-alpha contracted guinea pig trachea at 1x10E-5 M. It counts as functional.
Assay [12] deals with Beta-1 adrenergic receptor (Cavia porcellus, UniProt B0FL73). The assay is described as follows: The compound was evaluated for the antagonistic activity against beta-1 adrenergic receptor. It counts as functional. The note with it: read-out: pA2 (converted). An outline of the steps:
(§2)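 Isolated tissue suited to each receptor test, held in 10-mL organ baths of Krebs-Henseleit solution at 37 °C and gassed with 95% O2/5% CO2. Antagonism was judged by how several concentrations of test agent altered a cumulative concentration-response curve to a receptor-specific agonist.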

For assay [13], the target named is Beta-2 adrenergic receptor (Cavia porcellus, UniProt Q8K4Z4). Nature of the assay: The compound was evaluated for the antagonistic activity against beta-2 adrenergic receptor. The note with it: read-out: pA2 (converted). It counts as functional. In short, it runs like this:
as §2

Assay [14] concerns Rattus norvegicus. The assay is described as follows: TMaximal change in heart rate (HR) measured as pretreatment value at dose of 5 mg/kg in SHR. It counts as functional. An outline of the steps:
as §1

Assay [15] relates to Rattus norvegicus. Nature of the assay: Maximal change in heart rate (HR) measured as pretreatment value at dose of 25 mg/kg in SHR. It counts as functional. In short, it runs like this:
as §1

Assay [16] has as its system Rattus norvegicus. The assay is described as follows: Maximal change in mean arterial blood pressure (MABP) measured as % change from pretreatment value at dose of 25 mg/kg. It counts as functional. An outline of the steps:
as §1

Chain of Beta-2 adrenergic receptor (Q8K4Z4 whole entry): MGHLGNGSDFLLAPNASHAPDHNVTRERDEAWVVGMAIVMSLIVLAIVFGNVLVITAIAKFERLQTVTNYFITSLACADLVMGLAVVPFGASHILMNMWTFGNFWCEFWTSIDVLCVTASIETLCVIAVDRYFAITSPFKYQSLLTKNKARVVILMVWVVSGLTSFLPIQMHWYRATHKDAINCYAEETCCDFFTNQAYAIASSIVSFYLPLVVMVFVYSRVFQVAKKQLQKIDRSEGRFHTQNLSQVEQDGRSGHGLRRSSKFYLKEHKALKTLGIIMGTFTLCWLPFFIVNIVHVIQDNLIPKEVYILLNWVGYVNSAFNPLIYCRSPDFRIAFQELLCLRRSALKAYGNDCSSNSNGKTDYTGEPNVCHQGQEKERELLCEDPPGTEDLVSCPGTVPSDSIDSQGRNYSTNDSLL
Chain of Beta-1 adrenergic receptor (B0FL73 whole entry): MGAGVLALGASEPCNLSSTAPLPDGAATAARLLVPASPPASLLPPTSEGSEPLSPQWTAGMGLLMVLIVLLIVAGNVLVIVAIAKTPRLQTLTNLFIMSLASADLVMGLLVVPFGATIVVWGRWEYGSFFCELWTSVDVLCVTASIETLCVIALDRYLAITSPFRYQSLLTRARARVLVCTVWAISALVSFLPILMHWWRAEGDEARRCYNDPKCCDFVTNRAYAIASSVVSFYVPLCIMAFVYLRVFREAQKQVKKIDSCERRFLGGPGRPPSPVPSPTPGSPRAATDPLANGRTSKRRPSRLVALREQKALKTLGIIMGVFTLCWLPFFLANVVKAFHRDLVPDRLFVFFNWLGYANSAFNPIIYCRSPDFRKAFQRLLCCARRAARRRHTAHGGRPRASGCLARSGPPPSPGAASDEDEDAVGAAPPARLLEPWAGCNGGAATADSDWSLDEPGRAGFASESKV
Chain of Beta-1 adrenergic receptor (Cavia porcellus) (B0FL73 1-467): as the sequence (B0FL73 whole entry) above

Usually pA2 stands for a measure of antagonist potency on a negative log scale. Lower therefore signals a weaker antagonist. In the case of `CC(CCc1ccccc1)NCC(O)c1ccc(O)c(C(N)=O)c1` (configuration not stated) [LABETALOL], the values for the MABP with Rattus norvegicus [1], in the assay with Rattus norvegicus [3] and in the assay on Rattus norvegicus [7] were 161 mmHg, 163 mmHg and 158 mmHg, respectively. For the same compound, the Change is -15% in the assay with Rattus norvegicus [2]; 0% in [5]; -25% in the assay with Rattus norvegicus [6]; -27% in the assay on Rattus norvegicus [8]; -23% in the assay on Rattus norvegicus [10]; -14% in the assay on Rattus norvegicus [11]. The Change in the assay listed under Cavia porcellus is 62%; in the assay with Rattus norvegicus [16] it was -31%. The HR in the assay with Rattus norvegicus [4] is 457 beats min-1; with Rattus norvegicus [14], 424 beats min-1; in the assay on Rattus norvegicus [15] it was 437 beats min-1. In [9], this compound had a pA2 of under 5. The results for the Kb in assay [12] and in assay [13] were 31.6 nM and 39.8 nM, respectively.
